Laboratory results as given in ChEMBL document CHEMBL4339192, “De Novo Designed Amphipathic α-Helical Antimicrobial Peptides Incorporating Dab and Dap Residues on the Polar Face To Treat the Gram-Negative Pathogen, Acinetobacter baumannii” (J Med Chem, 2019).
Where a SMILES comes first, the peptide text is derived from it. [ ]: non-standard residue; d: D form. Dap = NC[C@H](N)C(=O)O

Legend:
[1] = Therapeutic index, ratio of HC50 for human RBC to MIC for polymyxin B/colistin-resistant Acinetobacter baumannii M89951; format: toxicity; conditions: human red blood cells, read-out: TI
How it was run: (§1)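 T.I. = HC50/MIC. For HC50, peptide (quantified by amino acid analysis) was two-fold serially diluted over 12 concentrations up to 1000 μg/mL. It was incubated with 1% fresh human erythrocytes in PBS, pH 7.4, for 18 h at 37 °C. After 800g centrifugation, hemoglobin was read at 570 nm against water (100%) and no-peptide (0%) controls. HC50 came from a lysis-versus-concentration plot, average of 3 replicates.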

Acinetobacter baumannii [2] = assay: Antibacterial activity against Acinetobacter baumannii isolate 963659 measured after 24 hrs by microtiter dilution method; format: functional; conditions: isolate 963659, 24 h
How it was run: (§2)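 Broth microdilution in Mueller-Hinton (MH) medium. […] Plates were incubated 24 h at 37 °C. MIC was the lowest peptide concentration that inhibited growth, based on three sets of replicates.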

Acinetobacter baumannii [3] = assay: Antibacterial activity against Acinetobacter baumannii isolate 1035166 measured after 24 hrs by microtiter dilution method; format: functional; conditions: isolate 1035166, 24 h; how it was run: as §2
Acinetobacter baumannii [4] = assay: Antibacterial activity against Acinetobacter baumannii isolate 1017395 measured after 24 hrs by microtiter dilution method; format: functional; conditions: isolate 1017395, 24 h; how it was run: as §2
Acinetobacter baumannii [5] = assay: Antibacterial activity against Acinetobacter baumannii isolate 981650 measured after 24 hrs by microtiter dilution method; format: functional; conditions: isolate 981650, 24 h; how it was run: as §2
Acinetobacter baumannii [6] = assay: Antibacterial activity against Acinetobacter baumannii isolate 968886 measured after 24 hrs by microtiter dilution method; format: functional; conditions: isolate 968886, 24 h; how it was run: as §2
Acinetobacter baumannii [7] = assay: Antibacterial activity against Acinetobacter baumannii isolate 1007660 measured after 24 hrs by microtiter dilution method; format: functional; conditions: isolate 1007660, 24 h; how it was run: as §2
[8] = Therapeutic index, ratio of HC50 for human RBC to MIC for polymyxin B/colistin-resistant Acinetobacter baumannii M89941; format: toxicity; conditions: human red blood cells, read-out: TI; how it was run: as §1
Acinetobacter baumannii [9] = assay: Antibacterial activity against Acinetobacter baumannii isolate 1018887 measured after 24 hrs by microtiter dilution method; format: functional; conditions: isolate 1018887, 24 h; how it was run: as §2
Acinetobacter baumannii [10] = assay: Antibacterial activity against polymyxin B/colistin-resistant Acinetobacter baumannii M89953 measured after 24 hrs by microtiter dilution method; format: functional; conditions: M89953, 24 h; how it was run: as §2
[11] = Therapeutic index, ratio of HC50 for human RBC to MIC for polymyxin B/colistin-resistant Acinetobacter baumannii M89952; format: toxicity; conditions: human red blood cells, read-out: TI; how it was run: as §1
Acinetobacter baumannii [12] = assay: Antibacterial activity against Acinetobacter baumannii isolate 964304 measured after 24 hrs by microtiter dilution method; format: functional; conditions: isolate 964304, 24 h; how it was run: as §2
Acinetobacter baumannii [13] = assay: Antibacterial activity against Acinetobacter baumannii isolate 1010245 measured after 24 hrs by microtiter dilution method; format: functional; conditions: isolate 1010245, 24 h; how it was run: as §2
Acinetobacter baumannii [14] = assay: Antibacterial activity against Acinetobacter baumannii isolate 965463 measured after 24 hrs by microtiter dilution method; format: functional; conditions: isolate 965463, 24 h; how it was run: as §2
Acinetobacter baumannii [15] = assay: Antibacterial activity against Acinetobacter baumannii isolate 952654 measured after 24 hrs by microtiter dilution method; format: functional; conditions: isolate 952654, 24 h; how it was run: as §2
[16] = Hemolytic activity against human RBC measured after 18 hrs by spectrophotometric method; format: ADME, cell-based, Erythrocyte; conditions: human red blood cells (erythrocytes)
How it was run: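 Peptide (amount by amino acid analysis), two-fold serial dilutions at 12 concentrations up to 1000 μg/mL, with 1% human erythrocytes in PBS pH 7.4, 37 °C, 18 h. Unlysed cells removed by centrifugation (800g); hemoglobin read at 570 nm. Water-lysed cells = 100%, no-peptide cells = 0%. HC50 from plot of % lysis vs concentration (μM), average of 3 replicates.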

Acinetobacter baumannii [17] = assay: Antibacterial activity against Acinetobacter baumannii isolate 1021371 measured after 24 hrs by microtiter dilution method; format: functional; conditions: isolate 1021371, 24 h; how it was run: as §2
[18] = Therapeutic index, ratio of HC50 for human RBC to MIC for polymyxin B/colistin-resistant Acinetobacter baumannii M89953; format: toxicity; conditions: human red blood cells, read-out: TI; how it was run: as §1
Acinetobacter baumannii [19] = assay: Antibacterial activity against Acinetobacter baumannii isolate 1001611 measured after 24 hrs by microtiter dilution method; format: functional; conditions: isolate 1001611, 24 h; how it was run: as §2
Acinetobacter baumannii [20] = assay: Antibacterial activity against Acinetobacter baumannii isolate 1010282 measured after 24 hrs by microtiter dilution method; format: functional; conditions: isolate 1010282, 24 h; how it was run: as §2
Acinetobacter baumannii [21] = assay: Antibacterial activity against Acinetobacter baumannii isolate 1002956 measured after 24 hrs by microtiter dilution method; format: functional; conditions: isolate 1002956, 24 h; how it was run: as §2
Acinetobacter baumannii [22] = assay: Antibacterial activity against polymyxin B/colistin-resistant Acinetobacter baumannii M89952 measured after 24 hrs by microtiter dilution method; format: functional; conditions: M89952, 24 h; how it was run: as §2
[23] = Therapeutic index, ratio of HC50 for human RBC to MIC for polymyxin B/colistin-resistant Acinetobacter baumannii M89963; format: toxicity; conditions: human red blood cells, read-out: TI; how it was run: as §1
Acinetobacter baumannii [24] = assay: Antibacterial activity against polymyxin B/colistin-resistant Acinetobacter baumannii M89941 measured after 24 hrs by microtiter dilution method; format: functional; conditions: M89941, 24 h; how it was run: as §2
Acinetobacter baumannii [25] = assay: Antibacterial activity against polymyxin B/colistin-resistant Acinetobacter baumannii M89955 measured after 24 hrs by microtiter dilution method; format: functional; conditions: M89955, 24 h; how it was run: as §2
Acinetobacter baumannii [26] = assay: Antibacterial activity against Acinetobacter baumannii 649 measured after 24 hrs in presence of 25% human serum by microtiter dilution method; format: functional; conditions: Acinetobacter baumannii, 649, 24 h
How it was run: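 Blood strain 649 was tested by MH broth microdilution with and without 25% (v/v) human serum added to the medium. The test used a final inoculum of 5 × 10^5 cfu/mL and incubation at 37 °C. The ratio is the MIC in serum over the MIC in MH alone.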

Acinetobacter baumannii [27] = assay: Antibacterial activity against Acinetobacter baumannii 649 measured after 24 hrs by microtiter dilution method; format: functional; conditions: Acinetobacter baumannii, 649, 24 h; how it was run: as §2
Acinetobacter baumannii [28] = assay: Antibacterial activity against Acinetobacter baumannii isolate 961997 measured after 24 hrs by microtiter dilution method; format: functional; conditions: isolate 961997, 24 h; how it was run: as §2
Acinetobacter baumannii [29] = assay: Antibacterial activity against polymyxin B/colistin-resistant Acinetobacter baumannii M89963 measured after 24 hrs by microtiter dilution method; format: functional; conditions: M89963, 24 h; how it was run: as §2
Acinetobacter baumannii [30] = assay: Antibacterial activity against polymyxin B/colistin-resistant Acinetobacter baumannii M89949 measured after 24 hrs by microtiter dilution method; format: functional; conditions: M89949, 24 h; how it was run: as §2
Acinetobacter baumannii [31] = assay: Antibacterial activity against Acinetobacter baumannii isolate 1035794 measured after 24 hrs by microtiter dilution method; format: functional; conditions: isolate 1035794, 24 h; how it was run: as §2
[32] = Therapeutic index, ratio of HC50 for human RBC to MIC for polymyxin B/colistin-resistant Acinetobacter baumannii M89955; format: toxicity; conditions: human red blood cells, read-out: TI; how it was run: as §1
Acinetobacter baumannii [33] = assay: Antibacterial activity against polymyxin B/colistin-resistant Acinetobacter baumannii M89951 measured after 24 hrs by microtiter dilution method; format: functional; conditions: M89951, 24 h; how it was run: as §2
[34] = Therapeutic index, ratio of HC50 for human RBC to MIC for polymyxin B/colistin-resistant Acinetobacter baumannii M89949; format: toxicity; conditions: human red blood cells, read-out: TI; how it was run: as §1
Acinetobacter baumannii [35] = assay: Antibacterial activity against Acinetobacter baumannii isolate 9383370 measured after 24 hrs by microtiter dilution method; format: functional; conditions: isolate 9383370, 24 h; how it was run: as §2
Acinetobacter baumannii [36] = assay: Antibacterial activity against Acinetobacter baumannii isolate 977751 measured after 24 hrs by microtiter dilution method; format: functional; conditions: isolate 977751, 24 h; how it was run: as §2
Acinetobacter baumannii [37] = assay: Antibacterial activity against Acinetobacter baumannii isolate 963618 measured after 24 hrs by microtiter dilution method; format: functional; conditions: isolate 963618, 24 h; how it was run: as §2

CC(=O)N[C@H](CCCCN)C(=O)N[C@H](CC(C)C)C(=O)N[C@@H](CN)C(=O)N[C@H](CO)C(=O)N[C@H](CC(C)C)C(=O)N[C@H](CC(C)C)C(=O)N[C@@H](CN)C(=O)N[C@@H](C(=O)N[C@H](CC(C)C)C(=O)N[C@H](CO)C(=O)N[C@@H](CN)C(=O)N[C@H](C)C(=O)N[C@H](CCCCN)C(=O)N[C@H](C)C(=O)N[C@H](C)C(=O)N[C@H](CCCCN)C(=O)N[C@H](CC(C)C)C(=O)N[C@@H](CN)C(=O)N[C@@H](C(=O)N[C@H](CC(C)C)C(=O)N[C@H](CC(C)C)C(=O)N[C@@H](CN)C(=O)N[C@H](C)C(=O)N[C@H](CC(C)C)C(=O)N[C@H](CO)C(=O)N[C@@H](CN)C(N)=O)[C@H](C)O)[C@H](C)O (Ac-[dK][dL][Dap][dS][dL][dL][Dap][dT][dL][dS][Dap][dA][dK][dA][dA][dK][dL][Dap][dT][dL][dL][Dap][dA][dL][dS][Dap]-NH2)
0.8 µM: MIC (Acinetobacter baumannii [3]) | MIC (Acinetobacter baumannii [5]) | MIC (Acinetobacter baumannii [7]) | MIC (Acinetobacter baumannii [9]) | MIC (Acinetobacter baumannii [13]) | MIC (Acinetobacter baumannii [20]) | MIC (Acinetobacter baumannii [21]) | MIC (Acinetobacter baumannii [22]) | MIC (Acinetobacter baumannii [24]) | MIC (Acinetobacter baumannii [25]) | MIC (Acinetobacter baumannii [27]) | MIC (Acinetobacter baumannii [30]) | MIC (Acinetobacter baumannii [31]) | MIC (Acinetobacter baumannii [35]) | MIC (Acinetobacter baumannii [36]) | MIC (Acinetobacter baumannii [37])
0.4 µM: MIC (Acinetobacter baumannii [19])
1.5 µM: MIC (Acinetobacter baumannii [2]) | MIC (Acinetobacter baumannii [4]) | MIC (Acinetobacter baumannii [6]) | MIC (Acinetobacter baumannii [12]) | MIC (Acinetobacter baumannii [14]) | MIC (Acinetobacter baumannii [15]) | MIC (Acinetobacter baumannii [17]) | MIC (Acinetobacter baumannii [28]) | MIC (Acinetobacter baumannii [29])
3 µM: MIC (Acinetobacter baumannii [10]) | MIC (Acinetobacter baumannii [26]) | MIC (Acinetobacter baumannii [33])
> 1.15 mM: HC50 at 18 h [16]
> 957: selectivity ratio [1] | selectivity ratio [8] | selectivity ratio [11] | selectivity ratio [18] | selectivity ratio [23] | selectivity ratio [32] | selectivity ratio [34]
